Laboratory results from ChEMBL document CHEMBL1143582, “Discovery of the alpha7 nicotinic acetylcholine receptor agonists. (R)-3'-(5-Chlorothiophen-2-yl)spiro-1-azabicyclo[2.2.2]octane-3,5'-[1',3']oxazolidin-2'-one as a novel, potent, selective, and orally bioavailable ligand” (J Med Chem, 2005).
pIC50, pKi: −log10 of the molar value.

Assays:
[1] = target: T1, Neuronal acetylcholine receptor subunit alpha-7 (Rattus norvegicus, UniProt Q05941); test: (§1) Inhibition of [125I]alpha-bungarotoxin binding to rat nicotinic acetylcholine receptor alpha7
[2] = target: T1, Neuronal acetylcholine receptor subunit alpha-7; test: as §1; remark: listed apart in the source
Summary of the method: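 Membranes from Wistar rat hippocampus made by sucrose homogenisation and differential centrifugation, then resuspended in 118 mM NaCl, 4.8 mM KCl, 2.5 mM CaCl2, 1.2 mM MgCl2, 20 mM Na-HEPES pH 7.5. Incubated with [125I]-α-bungarotoxin plus compounds, 37 °C, 3 h. Bound label collected by filtration. Nonspecific binding defined with 100 µM (−)-nicotine.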

[3] = Oral bioavailability of compound after peroral dosing of 1.0 mg/kg in rats (N=4); type: ADME, organism-based; conditions: rat, in vivo, read-out: BA
[4] = Area under plasma concentration time curve 24 hours after peroral dosing of 10.0 mg/kg (AUC) in rats (N=4); type: ADME, organism-based; design: dose 10 mg/kg, route oral; conditions: rat, po
Summary of the method: (§2)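 Rats (N=4) given a single oral dose; plasma sampled over 24 h. AUC0-24h estimated from the plasma concentration-time curve and Cmax taken as the peak plasma level. Reported as mean ± SD.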

[5] = target: Neuronal acetylcholine receptor; alpha4/beta2 (Rattus norvegicus, UniProt P09483+P12390); test: Inhibition of [3H]cytisine binding to nicotinic acetylcholine receptor alpha4-beta2 from rat cerebral cortex; type: tissue-based
Summary of the method: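 Wistar rat cerebral cortex membranes in 120 mM NaCl, 2.5 mM KCl, 1 mM CaCl2, 1 mM MgCl2, 50 mM Tris-HCl pH 7.4. Incubated with [3H]cytisine plus compounds, 4 °C, 75 min. Filtered and counted by liquid scintillation. Nonspecific binding defined with 100 µM (−)-nicotine.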

[6] = Inhibition of [125I]alpha-bungarotoxin binding to nicotinic acetylcholine receptor […]-delta-gamma from BC3H1 cells; type: cell-based, Mus musculus; conditions: bc3h-1
Summary of the method: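 BC3H1 muscle cells grown in DMEM with 4 mM L-glutamine and 20% FBS. Membranes from confluent cells washed in HEPES-buffered saline, pH 7.5. Incubated with [125I]-α-bungarotoxin plus compounds, 37 °C, 3 h, then filtered. Nonspecific binding defined with […].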

[7] = Brain permeability is determined by ratio of concentration of compound in brain to that of in plasma (CB/CP) 2 hrs after oral dosing of 10.0 mg/kg (N=3); type: ADME, organism-based; design: dose 10 mg/kg, route oral; conditions: rat, read-out: Permeability
Summary of the method: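 Rats (N=3) given a single 10 mg/kg oral dose. Brain and plasma concentrations measured 2 h after dosing, and the brain/plasma ratio (CB/CP) calculated. Reported as mean ± SD.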

[8] = Maximum plasma concentration after peroral dosing of 1.0 mg/kg in rats (N=4); type: ADME, organism-based; design: dose 1 mg/kg, route oral; conditions: rat, po; summary of the method: as §2
[9] = Maximum plasma concentration after peroral dosing of 10.0 mg/kg in rats (N=4); type: ADME, organism-based; design: dose 10 mg/kg, route oral; conditions: rat, po; summary of the method: as §2
[10] = Area under plasma concentration time curve 24 hours after peroral dosing of 1.0 mg/kg (AUC) in rats (N=4); type: ADME, organism-based; design: dose 1 mg/kg, route oral; conditions: rat, po; summary of the method: as §2
[11] = Oral bioavailability of compound after peroral dosing of 10.0 mg/kg in rats (N=4); type: ADME, organism-based; conditions: rat, in vivo, read-out: BA
[12] = Brain permeability is determined by ratio of concentration of compound in brain to that of in plasma (CB/CP) 1 hr after subcutaneous dosing of 1.0 mg/kg (N=3); type: ADME, organism-based; design: dose 1 mg/kg, route subcutaneous; conditions: rat, sc, read-out: Permeability
Summary of the method: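 Rats (N=3) given a single 1 mg/kg sc dose. Brain and plasma concentrations measured 1 h later, and the brain/plasma ratio (CB/CP) calculated. Reported as mean ± SD.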

[13] = Half-life of plasma concentration after intravenous dosing of 1 mg/kg in rats (N=4); conditions: rat

T1 sequence (Q05941 whole entry): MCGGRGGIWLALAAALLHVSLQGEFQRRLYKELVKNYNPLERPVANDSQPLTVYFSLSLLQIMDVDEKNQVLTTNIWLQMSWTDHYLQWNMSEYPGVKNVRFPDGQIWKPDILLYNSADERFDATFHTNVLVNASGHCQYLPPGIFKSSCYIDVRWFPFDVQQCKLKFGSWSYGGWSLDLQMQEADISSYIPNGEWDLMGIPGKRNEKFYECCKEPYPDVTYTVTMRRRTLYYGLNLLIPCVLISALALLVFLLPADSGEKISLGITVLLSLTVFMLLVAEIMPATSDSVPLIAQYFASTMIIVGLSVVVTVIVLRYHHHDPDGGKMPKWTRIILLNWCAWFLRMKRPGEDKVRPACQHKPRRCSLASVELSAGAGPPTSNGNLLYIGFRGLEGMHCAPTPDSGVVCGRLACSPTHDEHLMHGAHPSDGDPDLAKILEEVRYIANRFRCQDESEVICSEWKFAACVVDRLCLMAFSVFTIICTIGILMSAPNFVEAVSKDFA
Chain of Neuronal acetylcholine receptor; alpha4/beta2 (P09483 whole entry): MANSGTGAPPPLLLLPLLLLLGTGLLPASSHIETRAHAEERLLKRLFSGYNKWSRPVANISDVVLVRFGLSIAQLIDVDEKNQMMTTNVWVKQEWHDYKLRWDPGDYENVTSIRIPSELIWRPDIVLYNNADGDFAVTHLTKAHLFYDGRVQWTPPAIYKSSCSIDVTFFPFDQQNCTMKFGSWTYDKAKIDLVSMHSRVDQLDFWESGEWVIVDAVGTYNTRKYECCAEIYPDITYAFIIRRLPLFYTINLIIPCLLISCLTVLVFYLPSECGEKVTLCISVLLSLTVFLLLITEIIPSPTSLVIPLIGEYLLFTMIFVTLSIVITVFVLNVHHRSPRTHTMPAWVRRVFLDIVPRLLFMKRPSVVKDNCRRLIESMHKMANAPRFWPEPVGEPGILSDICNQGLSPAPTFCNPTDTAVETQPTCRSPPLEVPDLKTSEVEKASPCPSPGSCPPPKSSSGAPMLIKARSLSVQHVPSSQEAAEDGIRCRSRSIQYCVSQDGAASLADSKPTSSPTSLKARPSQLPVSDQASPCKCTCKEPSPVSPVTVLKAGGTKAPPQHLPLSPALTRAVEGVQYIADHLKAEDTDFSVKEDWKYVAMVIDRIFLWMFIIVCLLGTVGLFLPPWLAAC
Chain of Neuronal acetylcholine receptor; alpha4/beta2 (P12390 whole entry): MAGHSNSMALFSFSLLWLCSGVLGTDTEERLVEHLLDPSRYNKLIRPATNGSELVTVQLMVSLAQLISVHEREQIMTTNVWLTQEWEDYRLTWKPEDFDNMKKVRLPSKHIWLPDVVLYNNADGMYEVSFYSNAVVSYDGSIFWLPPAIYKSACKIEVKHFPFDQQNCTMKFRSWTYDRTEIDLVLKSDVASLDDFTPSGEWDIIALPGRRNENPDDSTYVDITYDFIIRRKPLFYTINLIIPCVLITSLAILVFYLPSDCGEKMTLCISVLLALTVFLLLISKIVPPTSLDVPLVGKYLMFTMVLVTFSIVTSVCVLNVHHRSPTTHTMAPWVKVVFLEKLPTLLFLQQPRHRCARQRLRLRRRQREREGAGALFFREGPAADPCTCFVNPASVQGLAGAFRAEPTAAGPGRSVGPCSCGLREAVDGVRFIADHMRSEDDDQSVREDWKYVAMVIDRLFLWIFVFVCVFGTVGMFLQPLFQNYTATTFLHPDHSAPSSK

SMILES	pKi [1]	pIC50 [2]	also measured
c1ccc2sc(CO[C@@H]3CN4CCC3CC4)cc2c1	7.89		
O=C1O[C@]2(CN3CCC2CC3)CN1c1nc2ccccc2s1	6.37		
O=C1O[C@]2(CN3CCC2CC3)CN1c1nc2ccccc2o1		< 6.00	
N#Cc1ccc(N2C[C@@]3(CN4CCC3CC4)OC2=O)s1	7.07		
O=C1O[C@]2(CN3CCC2CC3)CN1c1cc2ccccc2o1	6.43		
O=C1OC2(CN3CCC2CC3)CN1c1ccccc1 (stereo unspecified)		< 6.00	
CC(C)c1ccc(N2C[C@@]3(CN4CCC3CC4)OC2=O)s1	7.19		
O=C1O[C@]2(CN3CCC2CC3)CN1c1ccsc1		< 6.00	
O=C1O[C@]2(CN3CCC2CC3)CN1c1ccc(Br)s1	8.40		
Cc1cc(N2C[C@@]3(CN4CCC3CC4)OC2=O)sc1C		< 6.00	
Cc1ccc(N2C[C@@]3(CN4CCC3CC4)OC2=O)s1	7.92		
CC(O)c1ccc(N2C[C@@]3(CN4CCC3CC4)OC2=O)s1 (stereo partly specified)	6.84		
O=C1O[C@]2(CN3CCC2CC3)CN1c1cc2ccccc2s1	7.12		
Cc1csc(N2C[C@@]3(CN4CCC3CC4)OC2=O)c1		< 6.00	
O=C1O[C@@]2(CN3CCC2CC3)CN1c1cc2ccccc2s1		< 6.00	
O=C1O[C@]2(CN3CCC2CC3)CN1c1ccc2ccccc2c1	7.51		
O=C1O[C@]2(CN3CCC2CC3)CN1c1ccc(Cl)s1	8.05		bioavailability [3]: 52%; AUC at 24 h [4]: 4640 ng·h/mL; pKi [5]: 5.74; pIC50 [6]: < 5.00; Kp at 2 h [7]: 59; Cmax [8]: 56 ng/mL; Cmax [9]: 997 ng/mL; AUC at 24 h [10]: 224 ng·h/mL; bioavailability [11]: 108%
O=C1NC[C@@]2(CN3CCC2CC3)O1			AUC at 24 h [4]: 5390 ng·h/mL; pIC50 [6]: < 5.00; Kp at 1 h [12]: 0.76; Cmax [9]: 1580 ng/mL; bioavailability [11]: 103%
O=C1O[C@]2(CN3CCC2CC3)CN1c1ccccn1		< 6.00	
O=C1O[C@@]2(CN3CCC2CC3)CN1c1ccc2ccccc2c1	6.69		
O=C1O[C@]2(CN3CCC2CC3)CN1c1cccs1	7.10		
CCc1ccc(N2C[C@@]3(CN4CCC3CC4)OC2=O)s1	7.68		
CC(=O)c1ccc(N2C[C@@]3(CN4CCC3CC4)OC2=O)s1	6.72		
Cc1ccsc1N1C[C@@]2(CN3CCC2CC3)OC1=O		< 6.00	
O=C(CC1CN2CCC1CC2)c1cc2ccccc2s1 (single isomer, unassigned; (+))	7.19		
COc1ccc(/C=C2\CCCN=C2c2cccnc2)c(OC)c1 [GTS-21]	6.66		AUC at 24 h [4]: 453 ng·h/mL; pKi [5]: 7.08; pIC50 [6]: < 5.00; Kp at 2 h [7]: < 0.3; Cmax [9]: 138 ng/mL; bioavailability [11]: 14%; half-life [13]: 28.2 min
